The list is not random: actives were taken first. Their share in the collection is about 3.1%.
OX1R antag-1: blocks the human orexin 1 receptor; O43613; CHO/OX1R cells, Fluo-8 calcium fluorescence, orexin A; inhibition, % at 5 µM; 330,000 tested, 0.43% active; AID 434989;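 active means inhibition above its plate's threshold, mean inhibition of all tested compounds on the plate plus 3 SD, cut at about 37% in these data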;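 further: 0% = orexin A challenge wells and 100% = SB-334867-A antagonist wells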
Target sequence (O43613 whole entry, looked up): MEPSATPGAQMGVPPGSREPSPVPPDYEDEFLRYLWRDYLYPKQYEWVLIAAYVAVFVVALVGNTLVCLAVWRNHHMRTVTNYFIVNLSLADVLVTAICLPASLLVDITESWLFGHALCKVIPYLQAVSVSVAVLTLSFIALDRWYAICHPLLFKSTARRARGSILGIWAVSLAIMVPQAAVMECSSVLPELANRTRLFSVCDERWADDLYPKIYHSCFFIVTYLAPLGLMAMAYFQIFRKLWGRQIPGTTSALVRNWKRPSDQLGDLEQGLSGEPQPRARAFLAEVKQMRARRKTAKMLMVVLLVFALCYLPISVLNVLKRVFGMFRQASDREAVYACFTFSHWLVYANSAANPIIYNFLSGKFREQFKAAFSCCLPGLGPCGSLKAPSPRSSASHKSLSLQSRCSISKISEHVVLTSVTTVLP
GalR3 antag: antagonists of human GalR3 | HEK293 GalR3-CNG cAMP membrane potential fluorescence; galR3 body fused to GalR1 C-terminus | AID 651719 | 360,000 tested, 0.44% active | O60755 | inhibition, % at 3 µM;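 active means inhibition above the screen-wide average plus 3 SD, cut at about 13% in these data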;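 further: forskolin and galanin both at EC90 stimulate the cells; cAMP rise reported by CNG channel membrane potential dye signal; 0% = forskolin plus galanin with DMSO and 100% = forskolin alone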
Target sequence (O60755 1-299 limits assumed): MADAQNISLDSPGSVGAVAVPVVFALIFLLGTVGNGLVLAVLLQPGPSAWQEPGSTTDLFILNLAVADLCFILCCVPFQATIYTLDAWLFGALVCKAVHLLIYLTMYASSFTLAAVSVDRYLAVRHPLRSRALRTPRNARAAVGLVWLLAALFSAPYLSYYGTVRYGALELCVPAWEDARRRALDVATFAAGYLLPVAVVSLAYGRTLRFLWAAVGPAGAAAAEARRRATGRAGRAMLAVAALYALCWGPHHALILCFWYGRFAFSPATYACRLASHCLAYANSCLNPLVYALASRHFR
GPR7 antag: human neuropeptides B/W receptor 1 antagonism; inhibition, % at 4.4 µM; GPR7-expressing cells, fluorescence antagonist assay; AID 1861; 290,000 tested, 1.1% active; P48145; in the data active means inhibition above about 16%, passing the limit was not always enough;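 further: cells stimulated with the agonist NPW; 0% = agonist with vehicle and 100% = vehicle without agonist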
OX1R antag-2: OX1R (human) antagonism. AID 485270. OX1R-expressing cells, FRET antagonist read-out. O43613. 330,000 tested, 1.8% active. inhibition, % at 6.6 µM; in the data active means inhibition mostly above about 38%, no sharp cut-off; inactive means mostly below about 40%;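 further: 0% = agonist challenge alone and 100% = reference antagonist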
CHO parental Ca: counter-screen for OX1R antagonists: effect in parental CHO cells | parental CHO-K1, ATP-induced calcium, Fluo-8 fluorescence | inhibition, % at 5.6 µM | 330,000 tested, 0.63% active | AID 463079;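 active means inhibition above that plate's mean sample inhibition plus 3 SD, cut at about 26% in these data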;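 further: 0% = ATP-challenged DMSO wells and 100% = DMSO wells without ATP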
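Material: Parental CHO cells | Reagent: ATP | Compound dosing: Single nominal dose of 5.6 µM per compound | Detection: Intracellular calcium via Fluo-8 no-wash fluorescent dye | Read-out: % inhibition of ATP-induced calcium mobilization | Benchmarks: Low control ATP plus DMSO, high control DMSO only | Replicates: Singlicate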
GPR7 antag cf: confirmation of human GPR7 antagonists; shares compounds with GPR7 antag; GPR7-expressing cells, calcium fluorescence antagonist mode; inhibition, % at 4.4 µM; 2,400 tested, 52% active; in the data active means inhibition above about 24%;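 further: stimulated with the GPR7 agonist NPW; 0% = agonist plus vehicle and 100% = vehicle alone without agonist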
MCHR1 antag: antagonizes human MCHR1, a GPR7 antagonist counter-screen. shares compounds with GPR7 antag. MCHR1-expressing cells, fluorescence antagonist assay. 2,400 tested, 62% active. inhibition, % at 4.4 µM; in the data active means inhibition above about 22%;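 further: 0% = vehicle with agonist and 100% = vehicle without agonist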
Active calls of the source: *; . = not tested or not shown.

SMILES	OX1R antag-1	GalR3 antag	GPR7 antag	OX1R antag-2	CHO parental Ca	GPR7 antag cf	MCHR1 antag
O=C(Oc1ccc2ccc(=O)oc2c1)c1ccc([N+](=O)[O-])cc1	-4.1	1.1	-18.0	-0.9	5.0	.	.
CC(C)C(c1nnnn1Cc1cccs1)N1CCN(C2CCCC2)CC1 (stereo unspecified)	-21.0	-3.8	33.6*	25.5	-14.1	17.4	14.3
CC(C)Nc1ncnc2c1cnn2Cc1ccccc1Cl	1.0	-5.7	31.3	7.3	-0.9	.	.
COC(=O)[C@]12C[C@H](CC(=O)NCCc3ccccc3OC)C(=O)N(Cc3ccccc3)C1=C[C@H](C(C)(C)C)O[C@@H]2C	.	-4.5	.	.	.	.	.
O=C(O)CC(Sc1ccc(Cl)cc1)C(=O)Nc1ccccc1 (stereo unspecified)	.	-8.7	.	.	.	.	.
CSC1=NSC2=NC(=O)/C(=C\c3cccs3)C(=N)N12	-8.7	7.4	-2.1	21.4	-6.0	.	.
COc1cccc(/C=C2\CCCCC2=O)c1	-8.8	-7.4	-4.2	3.3	6.1	.	.
COc1ccc(-c2cccc(NC(=O)COc3ccc(Cl)cc3)c2)nn1	-19.4	.	-0.9	23.8	-23.2	.	.
C=CCN(CC=C)S(=O)(=O)c1ccc(NC(=S)NC(=O)Cc2ccc(OC)cc2)cc1	8.5	-8.7	34.3*	12.4	5.3	50.2*	64.8*
CC(C)CS(=O)(=O)C1=NN2C(=N)/C(=C\c3ccc(OC(=O)c4ccco4)cc3)C(=O)N=C2S1	-13.3	1.3	43.0*	4.6	-3.8	42.2*	34.3*
O=C(C[n+]1cccc2ccccc21)c1ccccc1	-4.0	7.7	-3.9	34.2	-8.5	.	.
CCCc1cc(C(=O)Nc2cccc(C(C)=O)c2)no1	-17.2	.	-8.1	22.5	-5.4	.	.
COc1ccc(S(=O)(=O)NCc2cccs2)cc1	7.3	-3.5	5.7	7.1	-4.1	.	.
O=C(NCc1ccccc1)C(c1ccc(F)cc1)N(Cc1ccco1)C(=O)c1ccccn1 (stereo unspecified)	-12.9	-0.6	7.2	10.2	-17.8	.	.
O=C(CN1c2cccc3cccc(c23)S1(=O)=O)N1CCOCC1	-15.9	-0.6	-9.2	19.6	-7.2	.	.
O=C(COC(=O)COc1ccccc1)Nc1cccc([N+](=O)[O-])c1	-8.5	-3.6	-10.7	25.1	-2.0	.	.
Oc1ccc(-c2csc(-c3ccccc3)n2)cc1O	15.6	-5.8	26.7*	14.5	27.8*	17.3	7.2
C=CCOc1ccc(/C=N/NC(=O)CN2CCOCC2)cc1OCC	7.5	-3.0	-8.0	24.1	-15.6	.	.
O=C(CS(=O)(=O)c1ccccc1)Nc1ncc([N+](=O)[O-])s1	-4.8	-8.6	-13.3	26.8	3.1	.	.
NC(=O)CN1CCOCCOCCN(CC(N)=O)CCOCCOCC1	-10.5	0.5	61.3*	27.9	-1.8	-17.1	-7.8
O=C(Nc1ccon1)c1cc(-c2ccccc2)nc2ccccc12	-12.5	-1.0	-2.5	21.3	-26.1	.	.
COc1ccccc1NC(=O)Oc1cccc(OC(=O)c2ccccc2)c1	-11.8	-5.9	21.3	-5.1	-16.2	10.2	20.5
Cc1cc(-c2ccc(C)c(S(=O)(=O)N3CCN(c4ccccn4)CC3)c2)on1	-11.9	-0.6	27.9*	10.3	-17.3	32.2*	62.3*
CCN1C(=O)c2cccc3c(Cl)ccc(c23)C1=O	-13.9	7.4	-18.0	26.7	1.5	.	.
C=CCc1cccc([C@@H]2[C@@H](C)CC[C@H]3C(=O)N4[C@@H](c5cc(OC)c(OC)c(OC)c5)c5[nH]c6ccccc6c5C[C@H]4C(=O)N23)c1	-22.4	.	33.1*	2.7	-17.5	8.4	5.8
SMILES	OX1R antag-1	GalR3 antag	GPR7 antag	OX1R antag-2	CHO parental Ca	GPR7 antag cf	MCHR1 antag
COc1ccc(CCn2c(SCCN3CCCCC3)nc3ccccc3c2=O)cc1OC	-40.2	-9.0	35.5*	7.7	-15.2	30.5*	35.4*
CC(=O)c1cccc(NC(=O)c2ccc3c(c2)CCCC3)c1	5.2	1.6	43.0*	32.6	-19.2	8.4	41.4*
O=C(c1cccc(F)c1)N1CCCC(C(=O)N2CCCCCC2)C1 (stereo unspecified)	-13.6	-8.4	-6.0	-9.3	-16.1	.	.
Cc1c(C(=O)Nc2ccc(S(=O)(=O)N(C)C3CCN(C)CC3)cc2)oc2ccccc12	-6.8	-2.1	.	4.7	-17.4	.	.
CCN(c1ccc(OC)cc1)S(=O)(=O)c1cc(-c2cc(C)no2)ccc1OC	-12.2	-3.1	11.2	11.0	0.8	.	.
COC(=O)C1=C(C)N(Cc2ccccc2)C(=NCc2ccccc2)N[C@H]1c1ccccc1	35.5	-6.3	.	14.8	2.9	.	.
O=C(N/N=C/c1cccc(C(F)(F)F)c1)c1cc2c(s1)-c1ccccc1CC2	-4.2	-0.2	-12.9	11.6	4.9	.	.
CCCCN(C)C1=CC2=CC(=C(C#N)C#N)CCC2CC1 (stereo unspecified)	106.3*	-5.0	75.3*	25.1	101.1*	102.6*	109.5*
O=[N+]([O-])c1ccc(N2CCN(Cc3ccccc3)CC2)nc1	-21.9	-5.1	22.5*	34.8	7.7	27.2*	18.5
O=C(NCCCN1CCOCC1)c1ccc2c(c1)N(Cc1c(F)cccc1Cl)C(=O)c1ccccc1S2	-23.3	-11.6	24.8*	2.2	-18.5	37.0*	11.9
CCN(C(=O)COC(=O)CN(C)S(=O)(=O)c1ccc(NC(C)=O)cc1)C1CCS(=O)(=O)C1 (stereo unspecified)	3.4	2.4	-12.2	-9.9	6.3	.	.
O=C(c1cccc(C(F)(F)F)c1)C1CCCN(Cc2cccn2-c2ncccn2)C1 (stereo unspecified)	-17.9	-10.8	21.3*	10.2	-15.3	33.5*	35.3*
Cc1cc(NC(=O)COC(=O)c2c(C)noc2C)ccc1Br	-10.4	-6.8	36.4*	18.4	-5.3	17.8	24.7*
Cc1c(C(=O)OCc2ccccc2)nnn1-c1nonc1N	-7.7	-3.1	21.2*	6.2	4.2	-3.2	6.3
CCC(C)(C)NC(=O)c1cc(S(=O)(=O)N2CCc3ccccc32)cn1C	-15.7	.	21.1*	8.2	-1.2	9.7	35.4*
O=C1CC2(CCN(C(=O)c3ccccc3Cl)CC2)Oc2ccccc21	-19.1	-4.1	.	21.9	2.5	.	.
COc1cccc(CN2CCN(C(=O)Nc3ccc([N+](=O)[O-])cc3)CC2)c1	-2.6	-6.7	29.3*	17.6	18.8	40.6*	67.6*
CCOc1ccc(NC(=O)CCn2c(=S)oc3ccccc32)cc1	-24.4	-11.3	35.0*	0.6	-10.6	10.3	6.1
O=C(Cn1nc(-c2ccccc2)ccc1=O)Nc1ccc(-n2cnnn2)cc1	8.0	-3.5	26.6*	28.5	-2.1	11.7	41.3*
CC(C)CCN1CCN(Cc2cccc3nonc23)CC1CCO (stereo unspecified)	-24.9	0.8	24.3*	33.4	-14.8	-2.1	-2.2
CCC(c1nnnn1Cc1ccc(F)cc1)N1CCN(C2CCCCC2)CC1 (stereo unspecified)	-2.5	-3.0	45.8*	36.4	-22.0	43.4*	29.0*

Compound activity as filed in PubChem.
